Results reported in ChEMBL document CHEMBL3739344, “A novel class of negative allosteric modulators of NMDA receptor function” (Bioorg Med Chem Lett, 2015).
In brackets after ≈: the same amount, converted by molar mass. Activity calls are given as the source filed them. The calls are words filed in the database; no cut-off is given here.

Experiments:
Primary neuron [1] = assay: Neuroprotective activity in rat primary hippocampal neurons assessed as 100 uM NMDA and 30 uM glycine induced LDH release in media at 10 uM after 20 to 24 hrs by spectrophotometric analysis; format: functional, cell-based
Summary of the method: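 Rat hippocampal neurons were cultured 7–10 days in vitro at 37 °C. They were challenged for 1 h in Mg2+-free medium with 100 µM NMDA plus 30 µM glycine, then returned to normal medium. LDH in the supernatant was read spectrophotometrically 20–24 h later and expressed relative to vehicle-treated cells. Triplicates from 6 independent experiments.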

[2] = molecular target: T1, Glutamate NMDA receptor; Grin1/Grin2a (Rattus norvegicus) (UniProt P35439+Q00959); assay: Noncompetitive negative allosteric modulation of rat GluN1a/GluN2A receptor expressed in Xenopus laevis oocytes assessed as suppression of 100 uM glutamate and 300 uM glycine induced-current at 5 uM by voltage clamp recording method relative to control; format: cell-based
Summary of the method: (§1)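 Oocytes expressing GluN1 with GluN2A, 2B, 2C or 2D, two-electrode voltage clamp. Inhibition by 5 µM compound of currents evoked by 100 µM glutamate plus 30 µM glycine, compared with inhibition when glutamate was raised to 1000 µM or glycine to 300 µM. Mean ±SEM from 4–6 oocytes.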

[3] = molecular target: T1, Glutamate NMDA receptor; Grin1/Grin2a (Rattus norvegicus); assay: Noncompetitive negative allosteric modulation of rat GluN1a/GluN2A receptor expressed in Xenopus laevis oocytes assessed as suppression of 1000 uM glutamate and 30 uM glycine induced-current at 5 uM by voltage clamp recording method relative to control; format: cell-based; summary of the method: as §1
[4] = molecular target: Glutamate NMDA receptor; Grin1/Grin2c (Rattus norvegicus, UniProt P35439+Q00961); assay: Negative allosteric modulation of rat GluN1a/GluN2C receptor expressed in Xenopus laevis oocytes assessed as suppression of 100 uM glutamate and 30 uM glycine induced-current by voltage clamp recording method; format: cell-based
Summary of the method: (§2)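 Rat GluN1-1a cRNA co-injected with GluN2A, 2B, 2C or 2D cRNA into Xenopus oocytes; expression 1–3 days at 16–19 °C. Two-electrode voltage clamp. Currents evoked by 100 µM glutamate plus 30 µM glycine, alone and then with rising inhibitor concentrations. […] 4–17 oocytes from ≥2 frogs.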

Glutamate NMDA receptor = assay: Negative allosteric modulation of NMDA receptor in rat cerebellar granule cells assessed as suppression of 100 uM glutamate and 30 uM glycine induced-current cotreated with 100 uM NMDA and 50 uM glycine by patch clamp recording method
Summary of the method: (§3)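 Primary cerebellar granule cell cultures from P6–8 rats, whole-cell patch clamp at a holding potential of −70 mV. NMDA receptor currents evoked by 100 µM NMDA plus 30 µM glycine (50 µM glycine in the example trace), with the inhibitor co-applied at various concentrations. Steady-state inhibition averaged over n = 5 cells and fitted with the Hill equation.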

[5] = molecular target: T2, Glutamate NMDA receptor; Grin1/Grin2c (Rattus norvegicus) (UniProt P35439+Q00961); assay: Noncompetitive negative allosteric modulation of rat GluN1a/GluN2C receptor expressed in Xenopus laevis oocytes assessed as suppression of 1000 uM glutamate and 30 uM glycine induced-current at 5 uM by voltage clamp recording method relative to control; format: cell-based; summary of the method: as §1
[6] = molecular target: T3, Glutamate NMDA receptor; Grin1/Grin2b (Rattus norvegicus) (UniProt P35439+Q00960); assay: Noncompetitive negative allosteric modulation of rat GluN1a/GluN2B receptor expressed in Xenopus laevis oocytes assessed as suppression of 100 uM glutamate and 300 uM glycine induced-current at 5 uM by voltage clamp recording method relative to control; format: cell-based; summary of the method: as §1
[7] = molecular target: Ionotropic glutamate receptor NMDA 1/2D (Rattus norvegicus, UniProt P35439+Q62645); assay: Negative allosteric modulation of rat GluN1a/GluN2D receptor expressed in Xenopus laevis oocytes assessed as suppression of 100 uM glutamate and 30 uM glycine induced-current by voltage clamp recording method; format: cell-based; summary of the method: as §2
[8] = molecular target: T4, Ionotropic glutamate receptor NMDA 1/2D (Rattus norvegicus) (UniProt P35439+Q62645); assay: Noncompetitive negative allosteric modulation of rat GluN1a/GluN2D receptor expressed in Xenopus laevis oocytes assessed as suppression of 1000 uM glutamate and 30 uM glycine induced-current at 5 uM by voltage clamp recording method relative to control; format: cell-based; summary of the method: as §1
[9] = molecular target: Glutamate NMDA receptor; Grin1/Grin2b (Rattus norvegicus, UniProt P35439+Q00960); assay: Negative allosteric modulation of rat GluN1a/GluN2B receptor expressed in Xenopus laevis oocytes assessed as suppression of 100 uM glutamate and 30 uM glycine induced-current by voltage clamp recording method; format: cell-based; summary of the method: as §2
[10] = molecular target: T3, Glutamate NMDA receptor; Grin1/Grin2b (Rattus norvegicus); assay: Negative allosteric modulation of rat GluN1a/GluN2B receptor expressed in Xenopus laevis oocytes assessed as suppression of 100 uM glutamate and 30 uM glycine induced-current at saturating compound level by voltage clamp recording method; format: cell-based; summary of the method: as §2
[11] = molecular target: T2, Glutamate NMDA receptor; Grin1/Grin2c (Rattus norvegicus); assay: Negative allosteric modulation of rat GluN1a/GluN2C receptor expressed in Xenopus laevis oocytes assessed as suppression of 100 uM glutamate and 30 uM glycine induced-current at saturating compound level by voltage clamp recording method; format: cell-based; summary of the method: as §2
[12] = molecular target: Glutamate NMDA receptor; Grin1/Grin2a (Rattus norvegicus, UniProt P35439+Q00959); assay: Negative allosteric modulation of rat GluN1a/GluN2A receptor expressed in Xenopus laevis oocytes assessed as suppression of 100 uM glutamate and 30 uM glycine glycine induced-current by voltage clamp recording method; format: cell-based; summary of the method: as §2
[13] = molecular target: T2, Glutamate NMDA receptor; Grin1/Grin2c (Rattus norvegicus); assay: (§4) Negative allosteric modulation of rat GluN1a/GluN2C receptor expressed in Xenopus laevis oocytes assessed as suppression of 100 uM glutamate and 30 uM glycine induced-current at -60 to +60 mV at 3 uM by voltage clamp recording method in absence of Mg2+; format: cell-based
Summary of the method: (§5)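 GluN1/GluN2C receptors in Xenopus oocytes, two-electrode voltage clamp in Mg2+-free solution. Currents evoked by maximally effective glutamate plus glycine, without and with 3 µM inhibitor, recorded at membrane potentials from −60 to +60 mV. Reversal potential taken from the current–voltage relationship (3rd-order polynomial fit). n = 5 oocytes, mean ±SEM.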

[14] = molecular target: T4, Ionotropic glutamate receptor NMDA 1/2D (Rattus norvegicus); assay: Negative allosteric modulation of rat GluN1a/GluN2D receptor expressed in Xenopus laevis oocytes assessed as suppression of 100 uM glutamate and 30 uM glycine induced-current at saturating compound level by voltage clamp recording method; format: cell-based; summary of the method: as §2
Primary neuron [15] = assay: Neuroprotective activity in rat primary hippocampal neurons assessed as 100 uM NMDA and 30 uM glycine induced LDH release in media at 30 uM after 20 to 24 hrs by spectrophotometric analysis; format: functional, cell-based
Summary of the method: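 Primary rat hippocampal neurons kept 7–10 days in vitro at 37 °C. Challenged for 1 h with Mg2+-free medium containing 100 µM NMDA plus 30 µM glycine, with or without […], then returned to normal medium. LDH activity in the supernatant read spectrophotometrically 20–24 h later and expressed relative to vehicle-treated cells. Triplicates from 6 independent experiments.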

[16] = molecular target: T1, Glutamate NMDA receptor; Grin1/Grin2a (Rattus norvegicus); assay: Negative allosteric modulation of rat GluN1a/GluN2A receptor expressed in Xenopus laevis oocytes assessed as suppression of 100 uM glutamate and 30 uM glycine induced-current at saturating compound level by voltage clamp recording method; format: cell-based; summary of the method: as §2
[17] = molecular target: T2, Glutamate NMDA receptor; Grin1/Grin2c (Rattus norvegicus); assay: Noncompetitive negative allosteric modulation of rat GluN1a/GluN2C receptor expressed in Xenopus laevis oocytes assessed as suppression of 100 uM glutamate and 300 uM glycine induced-current at 5 uM by voltage clamp recording method relative to control; format: cell-based; summary of the method: as §1
[18] = molecular target: T2, Glutamate NMDA receptor; Grin1/Grin2c (Rattus norvegicus); assay: as §4, with “Voltage-independent negative” for “Negative”, “mean reverse potential” for “suppression”, “Mg2+ (Rvb=-13+/-0.6 mV)” for “Mg2+”; format: cell-based; summary of the method: as §5
[19] = Solubility of compound in TEVC electrophysiological solution at 3.25 to 100 uM by nephelometric method; format: physicochemical
Summary of the method: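 Nephelometry measuring forward light scattering of each compound at 3.25–100 µM in TEVC recording solution. Maximum solubility taken as the intersection point of a linear segmental regression. Mean of n = 2 in quadruplicate.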

[20] = molecular target: T3, Glutamate NMDA receptor; Grin1/Grin2b (Rattus norvegicus); assay: Noncompetitive negative allosteric modulation of rat GluN1a/GluN2B receptor expressed in Xenopus laevis oocytes assessed as suppression of 1000 uM glutamate and 30 uM glycine induced-current at 5 uM by voltage clamp recording method relative to control; format: cell-based; summary of the method: as §1
[21] = molecular target: Glutamate NMDA receptor (Rattus norvegicus) (UniProt P35439+Q00959+Q00960+Q00961+Q62645+Q8VHN2+Q9R1M7); assay: Negative allosteric modulation of NMDA receptor in rat cerebellar granule cells assessed as suppression of 100 uM glutamate and 30 uM glycine induced-current at 30 uM cotreated with 100 uM NMDA and 50 uM glycine by patch clamp recording method; summary of the method: as §3
[22] = molecular target: T4, Ionotropic glutamate receptor NMDA 1/2D (Rattus norvegicus); assay: Noncompetitive negative allosteric modulation of rat GluN1a/GluN2D receptor expressed in Xenopus laevis oocytes assessed as suppression of 100 uM glutamate and 300 uM glycine induced-current at 5 uM by voltage clamp recording method relative to control; format: cell-based; summary of the method: as §1
Rattus norvegicus = organism: Rattus norvegicus; assay: Selectivity ratio of IC50 for rat GluN1a/GluN2A receptor expressed in Xenopus laevis oocytes to IC50 for rat GluN1a/GluN2D receptor expressed in Xenopus laevis oocytes; format: cell-based
[23] = molecular target: T1, Glutamate NMDA receptor; Grin1/Grin2a (Rattus norvegicus); assay: Negative allosteric modulation of rat GluN1a/GluN2A receptor expressed in Xenopus laevis oocytes assessed as suppression of 100 uM glutamate and 30 uM glycine induced-current at 30 uM by voltage clamp recording method; format: cell-based
[24] = molecular target: T3, Glutamate NMDA receptor; Grin1/Grin2b (Rattus norvegicus); assay: Negative allosteric modulation of rat GluN1a/GluN2B receptor expressed in Xenopus laevis oocytes assessed as suppression of 100 uM glutamate and 30 uM glycine induced-current at 30 uM by voltage clamp recording method; format: cell-based
[25] = molecular target: T4, Ionotropic glutamate receptor NMDA 1/2D (Rattus norvegicus); assay: Negative allosteric modulation of rat GluN1a/GluN2D receptor expressed in Xenopus laevis oocytes assessed as suppression of 100 uM glutamate and 30 uM glycine at 30 uM glycine induced-current by voltage clamp recording method; format: cell-based
[26] = molecular target: T2, Glutamate NMDA receptor; Grin1/Grin2c (Rattus norvegicus); assay: Negative allosteric modulation of rat GluN1a/GluN2C receptor expressed in Xenopus laevis oocytes assessed as suppression of 100 uM glutamate and 30 uM glycine at 30 uM glycine induced-current by voltage clamp recording method; format: cell-based

SMILES	IC50 [4] [nM]	IC50 [7] [nM]	inhibition [11] [%]	inhibition [14] [%]	inhibition [23] [%]	inhibition [24] [%]	inhibition [25] [%]	inhibition [26] [%]	also measured
C[C@]12N[C@H](Cc3ccccc31)c1ccccc12	–	–	–	–	–	–	–	–	Activity (Primary neuron [1]): Active
CCOC(=O)c1c(NC(=O)CC2SC(N)=NC2=O)sc2c1CCC(C)C2 (racemic)	700	400	80	76	–	–	–	–	inhibition [2]: Active; inhibition [3]: Active; IC50 (Glutamate NMDA receptor): 3.4 µM; inhibition [5]: Active; inhibition [6]: Active; inhibition [8]: Active; IC50 [9]: 2.2 µM; inhibition [10]: 70%; IC50 [12]: 0.9 µM; inhibition [13]: Active; Activity (Primary neuron [15]): Active; inhibition [16]: 88%; inhibition [17]: Active; Activity [18]: -11.9 mV; solubility kinetic [19]: 43 µM (≈ 17 µg/mL); inhibition [20]: Active; inhibition [21]: Active; inhibition [22]: Active
CCOC(=O)c1c(NC(=O)CC2SC(=N)NC2=O)sc2c1CCSC2 (racemic)	800	800	88	84	–	–	–	–	IC50 [9]: 12.2 µM; inhibition [10]: 78%; IC50 [12]: 6.2 µM; inhibition [16]: 82%; Ratio IC50 (Rattus norvegicus): 7
COC(=O)c1ccsc1NC(=O)CC1SC(=N)NC1=O (racemic)	41000	43300	100	99	< 25	< 25	–	–	–
CCOC(=O)c1c(NC(=O)CC2NC(=O)NC2=O)sc2c1CCCC2 (racemic)	–	–	–	–	< 25	< 25	< 25	< 25	–
CCOC(=O)c1c(NC(=O)CC2S/C(=N\C)N(C)C2=O)sc2c1CCCC2 (racemic)	–	–	–	–	< 25	< 25	< 25	< 25	–
CCOC(=O)c1c(NC(=O)CC2SC(=O)NC2=O)sc2c1CCC2 (racemic)	–	–	–	–	< 25	< 25	< 25	< 25	–
CCOC(=O)c1c(NC(=O)CC2SC(=O)NC2=O)sc2c1CCCC2 (racemic)	–	–	–	–	< 25	< 25	< 25	< 25	–
COC(=O)c1c(NC(=O)CC2SC(N)=NC2=O)sc2c1CCC(C(C)(C)C)C2 (racemic)	–	–	–	–	< 25	< 25	< 25	< 25	–
N=C1NC(=O)C(CC(=O)Nc2sc3c(c2C(=O)O)CCCC3)S1 (racemic)	–	–	–	–	< 25	< 25	< 25	< 25	–
